We go through 23 molecules from ChEMBL document CHEMBL1134591, “N-Aryl sulfonyl homocysteine hydroxamate inhibitors of matrix metalloproteinases: further probing of the S(1), S(1)', and S(2)' pockets” (J Med Chem, 2001).

Molecules are shown by their SMILES.

In one assay the target is T1, Interstitial collagenase (Homo sapiens, UniProt P03956).
T1 sequence (P03956 whole entry): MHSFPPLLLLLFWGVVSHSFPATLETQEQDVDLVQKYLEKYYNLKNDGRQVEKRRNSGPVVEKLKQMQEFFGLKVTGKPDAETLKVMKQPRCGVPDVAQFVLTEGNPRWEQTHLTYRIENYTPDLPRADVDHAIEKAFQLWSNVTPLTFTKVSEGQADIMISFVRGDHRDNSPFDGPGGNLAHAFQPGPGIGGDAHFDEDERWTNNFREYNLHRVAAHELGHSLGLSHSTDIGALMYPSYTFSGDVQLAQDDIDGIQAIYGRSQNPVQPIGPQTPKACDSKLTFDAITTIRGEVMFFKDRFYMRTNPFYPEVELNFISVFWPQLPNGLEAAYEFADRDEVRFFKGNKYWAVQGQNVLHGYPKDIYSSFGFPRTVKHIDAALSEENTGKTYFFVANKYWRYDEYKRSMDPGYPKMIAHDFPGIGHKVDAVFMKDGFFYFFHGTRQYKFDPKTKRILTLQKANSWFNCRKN
The assay can be described thus: In vitro inhibition of human matrix metalloprotease-1.

Assay [1] has as its target 72 kDa type IV collagenase (Homo sapiens, UniProt P08253). In words: In vitro inhibition of human matrix metalloprotease-2.
For a further assay, the target named is Collagenase 3 (Homo sapiens, UniProt P45452). The assay can be described thus: In vitro inhibition of human matrix metalloprotease-13.
Assay [2] addresses Matrix metalloproteinase-9 (Homo sapiens, UniProt P14780). In words: In vitro inhibition of human matrix metalloprotease-9. A digest of the protocol: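 APMA-activated enzyme, fluorogenic quenched peptide substrate Dnp-Pro-Cha-Gly-Cys(Me)-His-Ala-Lys(Nma)-NH₂, cleaved between Gly and Cys; inhibition read as substrate cleavage, reported as IC50 (nM).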
For a further assay, the target named is Stromelysin-1 (Homo sapiens, UniProt P08254). In words: In vitro inhibitory activity against matrix metalloprotease-3. The method, boiled down:
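MMP-3 activated with APMA (4-aminophenylmercuric acetate); cleavage of quenched fluorogenic substrate (7-methoxycoumarin-4-yl)-Arg-Pro-Lys-Pro-Tyr-Ala-Nva-Trp-Met-Lys(Dnp)-NH₂ at the Ala–Nva bond monitored; IC50 (nM) derived.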

Sequence of 72 kDa type IV collagenase (P08253 whole entry): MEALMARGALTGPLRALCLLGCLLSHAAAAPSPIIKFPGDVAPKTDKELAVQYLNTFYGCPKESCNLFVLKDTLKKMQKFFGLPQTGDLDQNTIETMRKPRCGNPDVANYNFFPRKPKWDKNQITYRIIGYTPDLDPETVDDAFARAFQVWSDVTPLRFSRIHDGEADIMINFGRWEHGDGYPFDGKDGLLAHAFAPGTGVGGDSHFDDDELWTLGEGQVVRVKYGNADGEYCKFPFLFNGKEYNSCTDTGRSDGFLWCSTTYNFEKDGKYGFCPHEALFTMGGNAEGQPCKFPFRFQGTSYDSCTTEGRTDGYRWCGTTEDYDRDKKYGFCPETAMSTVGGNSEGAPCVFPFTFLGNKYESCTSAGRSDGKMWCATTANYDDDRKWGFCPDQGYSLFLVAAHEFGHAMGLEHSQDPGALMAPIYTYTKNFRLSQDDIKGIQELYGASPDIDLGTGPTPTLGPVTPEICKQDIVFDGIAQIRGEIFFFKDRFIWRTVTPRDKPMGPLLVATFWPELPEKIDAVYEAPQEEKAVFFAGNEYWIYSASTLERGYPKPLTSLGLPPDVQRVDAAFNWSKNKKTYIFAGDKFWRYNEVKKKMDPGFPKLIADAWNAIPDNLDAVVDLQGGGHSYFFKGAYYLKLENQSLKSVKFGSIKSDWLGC
Sequence of Stromelysin-1 (P08254 whole entry): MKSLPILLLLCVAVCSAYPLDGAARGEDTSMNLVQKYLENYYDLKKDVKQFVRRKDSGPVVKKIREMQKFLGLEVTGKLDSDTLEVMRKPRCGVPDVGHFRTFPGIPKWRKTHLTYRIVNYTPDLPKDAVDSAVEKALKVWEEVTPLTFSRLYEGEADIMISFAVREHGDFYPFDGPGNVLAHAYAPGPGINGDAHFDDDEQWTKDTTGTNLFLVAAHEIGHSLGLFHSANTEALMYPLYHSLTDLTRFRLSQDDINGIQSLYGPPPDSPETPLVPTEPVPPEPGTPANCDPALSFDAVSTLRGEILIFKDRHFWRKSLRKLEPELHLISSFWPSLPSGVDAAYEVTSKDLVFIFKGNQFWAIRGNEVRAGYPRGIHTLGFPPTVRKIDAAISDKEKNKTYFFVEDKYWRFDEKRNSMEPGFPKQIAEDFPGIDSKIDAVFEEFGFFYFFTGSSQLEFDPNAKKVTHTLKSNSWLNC
Sequence of Matrix metalloproteinase-9 (P14780 whole entry): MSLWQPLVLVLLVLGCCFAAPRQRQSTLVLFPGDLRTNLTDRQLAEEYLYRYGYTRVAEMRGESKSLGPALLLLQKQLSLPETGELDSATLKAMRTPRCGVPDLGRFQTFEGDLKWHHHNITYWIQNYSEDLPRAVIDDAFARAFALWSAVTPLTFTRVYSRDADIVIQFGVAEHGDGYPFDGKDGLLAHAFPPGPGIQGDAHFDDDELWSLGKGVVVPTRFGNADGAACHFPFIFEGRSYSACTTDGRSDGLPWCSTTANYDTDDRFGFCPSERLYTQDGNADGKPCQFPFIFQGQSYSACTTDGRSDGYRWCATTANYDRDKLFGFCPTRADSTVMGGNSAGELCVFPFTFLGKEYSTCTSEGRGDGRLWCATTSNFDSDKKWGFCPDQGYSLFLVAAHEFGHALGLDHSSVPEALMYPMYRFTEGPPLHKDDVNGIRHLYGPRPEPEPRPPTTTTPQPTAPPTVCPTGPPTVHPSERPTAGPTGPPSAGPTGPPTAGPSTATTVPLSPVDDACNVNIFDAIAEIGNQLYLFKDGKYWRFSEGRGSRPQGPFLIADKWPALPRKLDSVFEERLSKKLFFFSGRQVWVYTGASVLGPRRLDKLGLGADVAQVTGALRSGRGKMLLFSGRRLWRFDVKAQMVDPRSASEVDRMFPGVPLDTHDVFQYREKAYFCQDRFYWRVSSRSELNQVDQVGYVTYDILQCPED

In general, IC50 refers to the concentration needed to halve the response being measured. Low readings indicate greater potency in that assay, high ones weaker potency in that assay. Consider `COc1ccc(CNC(=O)CN(C(CCSCc2ccccc2)C(=O)NO)S(=O)(=O)c2ccc(OC)cc2)cc1` (centres undefined), for which the IC50 worked out at 19 nM at Interstitial collagenase; 0.7 nM in assay [1]; 0.7 nM against Collagenase 3; 0.2 nM in assay [2]; 0.9 nM on Stromelysin-1.
As to `COc1ccc(S(=O)(=O)N(CC(C)C)C(CCSCc2c(F)c(F)c(F)c(F)c2F)C(=O)NO)cc1` (centres undefined), the IC50 in assay [1] worked out at 1810 nM; against Collagenase 3, 407 nM; in assay [2], 149 nM; against Stromelysin-1, 705 nM.
As for `COc1ccc(S(=O)(=O)N(CC(C)C)C(CCSCc2ccc(-c3ccccc3)cc2)C(=O)NO)cc1` (centres undefined), the values for the IC50 (in assay [1]; in assay [2]; against Stromelysin-1) were 30 nM, 0.2 nM and 20 nM, respectively.
Take `COc1ccc(S(=O)(=O)N(CC(=O)NC2CCCCC2)C(CCSCc2ccccc2)C(=O)NO)cc1` (centres undefined): the IC50 came to 16 nM on Interstitial collagenase; 1 nM in assay [1]; 0.8 nM against Collagenase 3; 0.2 nM in assay [2]; 1.6 nM against Stromelysin-1.
The corresponding values for `COc1ccc(S(=O)(=O)N(CC(=O)NCc2ccccc2)C(CCSCc2ccccc2)C(=O)NO)cc1` (centres undefined) are 51 nM, 0.7 nM, 0.5 nM, 0.2 nM and 1.6 nM.
Turning to `COc1ccc(S(=O)(=O)N(CC(C)C)C(CCS(=O)(=O)Cc2ccccc2)C(=O)NO)cc1` (centres undefined), the IC50 on Interstitial collagenase worked out at 396 nM; in assay [1], 4.22 nM; at Collagenase 3 it was 11.8 nM; in assay [2] it was 0.9 nM; against Stromelysin-1 it was 10.3 nM.
Consider `COc1ccc(S(=O)(=O)N(CC(C)C)C(CCSCc2ccccc2)C(=O)NO)cc1` (centres undefined), for which the half-maximal inhibitory concentration (IC50) on Interstitial collagenase was 104 nM; in assay [1] it was 0.7 nM; at Collagenase 3, 12 nM; in assay [2], under 0.1 nM; on Stromelysin-1 it was 0.7 nM.
Regarding `CC(C)CN(C(CCSCc1ccccc1)C(=O)NO)S(=O)(=O)c1ccc(Oc2ccccc2)cc1` (centres undefined), the IC50 worked out at 1.6 nM in assay [1], 3.2 nM against Collagenase 3, 0.5 nM in assay [2] and 4.2 nM against Stromelysin-1.
For the molecule `COc1ccc(S(=O)(=O)N(CC(C)C)C(CCSCc2ccc(OCc3ccccc3)cc2)C(=O)NO)cc1` (centres undefined), the IC50 in assay [2] was 8 nM; at Stromelysin-1, 29 nM.
Consider `CCC(C(=O)NO)N(CC(C)C)S(=O)(=O)c1ccc(OC)cc1` (centres undefined), for which the IC50 turned out to be 384 nM against Interstitial collagenase; 53 nM in assay [1]; 96 nM against Collagenase 3; 7 nM in assay [2]; 45 nM at Stromelysin-1.
Taken in the same sequence, the figures for `COc1ccc(S(=O)(=O)N(CC(C)C)C(CCSCc2cccc(OC)c2)C(=O)NO)cc1` (centres undefined) were 297 nM, 3.78 nM, 5.3 nM, 3.2 nM and 5.7 nM.
Taken in the same sequence, the figures for `COc1ccc(S(=O)(=O)N(CC(=O)NC(c2ccccn2)c2ccccn2)C(CCSCc2ccccc2)C(=O)NO)cc1` (centres undefined) were 39 nM, 0.4 nM, 0.4 nM, 0.2 nM and 1.1 nM.
Regarding `COc1ccc(S(=O)(=O)N(CC(=O)N2CCOCC2)C(CCSCc2ccccc2)C(=O)NO)cc1` (centres undefined), the IC50 was determined as 532 nM against Interstitial collagenase; 16 nM in assay [1]; 23 nM at Collagenase 3; 29 nM in assay [2]; 195 nM against Stromelysin-1.
Consider `COc1ccc(S(=O)(=O)N(CC(C)C)C(CCSCc2cccnc2)C(=O)NO)cc1` (centres undefined), for which the IC50 was 126 nM at Interstitial collagenase; 6.3 nM in assay [1]; 16.2 nM on Collagenase 3; 3 nM in assay [2]; 6.2 nM against Stromelysin-1.
Turning to `COc1ccc(S(=O)(=O)N(CC(=O)NCc2cccnc2)C(CCSCc2ccccc2)C(=O)NO)cc1` (centres undefined), the IC50 in assay [1] was found to be 1.2 nM; at Collagenase 3 it was 1.1 nM; in assay [2], 0.2 nM; against Stromelysin-1, 2.2 nM.
For the molecule `CC(C)CN(C(CCSCc1ccccc1)C(=O)NO)S(=O)(=O)c1ccc(Br)cc1` (centres undefined), the IC50 turned out to be 164 nM against Interstitial collagenase; 16 nM in assay [1]; 14 nM at Collagenase 3; 4.3 nM in assay [2]; 15.1 nM on Stromelysin-1.
In the case of `CC(C)CN(C(CCSCc1ccccc1)C(=O)NO)S(=O)(=O)c1ccc(-c2ccccc2)cc1` (centres undefined), the IC50 in assay [1] worked out at 4.1 nM; against Collagenase 3, 3.8 nM; in assay [2] it was 2.5 nM; against Stromelysin-1, 90 nM.
`COc1ccc(S(=O)(=O)N(CC(C)C)C(CCSCc2ccsc2)C(=O)NO)cc1` (centres undefined): the IC50 against Interstitial collagenase turned out to be 188 nM; in assay [1] it was 3.2 nM; on Collagenase 3, 5.1 nM; in assay [2], 1 nM; on Stromelysin-1 it was 5.4 nM.
Consider `COc1ccc(S(=O)(=O)N(CC(=O)NC(C2CCCCC2)C2CCCCC2)C(CCSCc2ccccc2)C(=O)NO)cc1` (centres undefined), for which the IC50 in assay [1] was found to be 8.82 nM; in assay [2], 1.88 nM.
For the molecule `COc1ccc(S(=O)(=O)N(CC(=O)NCC2CCCCC2)C(CCSCc2ccccc2)C(=O)NO)cc1` (centres undefined), the IC50 was 0.3 nM in assay [1] and 0.01 nM in assay [2].
Turning to `COc1ccc(S(=O)(=O)N(CC(=O)NCc2cc(OC)cc(OC)c2)C(CCSCc2ccccc2)C(=O)NO)cc1` (centres undefined), the IC50 amounted to 36 nM on Interstitial collagenase; 1.6 nM in assay [1]; 2.3 nM at Collagenase 3; 0.6 nM in assay [2]; 4.7 nM against Stromelysin-1.
As for `COc1ccc(S(=O)(=O)N(CC(=O)NC(c2ccccc2)c2ccccc2)C(CCSCc2ccccc2)C(=O)NO)cc1` (centres undefined), the IC50 in assay [1] came to 2.3 nM; on Collagenase 3 it was 4.5 nM; in assay [2] it was 0.5 nM; on Stromelysin-1 it was 3.7 nM.
For the molecule `COc1ccc(S(=O)(=O)N(CC(=O)NCc2c(OC)cc(OC)cc2OC)C(CCSCc2ccccc2)C(=O)NO)cc1` (centres undefined), the IC50 against Interstitial collagenase is 49 nM; in assay [1] it was 1.2 nM; at Collagenase 3 it was 1.6 nM; in assay [2], 0.3 nM; against Stromelysin-1 it was 2.5 nM.
